Compound activity: PubChem BioAssay, several laboratories
Only some compounds are listed: those with a hit (about 2% of all), similar ones and a draw of the others.
PvdQ inh: blocks Pseudomonas aeruginosa PvdQ acylase activity | purified PvdQ acylase, fluorescence plate reader | inhibition, % at 10 µM | 340,000 compounds, 0.063% hits; in the data active = inhibition above about 30%, passing the limit was not always enough;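 also: 0% = vehicle neutral wells and 100% = reference inhibitor wells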
ATG4B inhibitor: blocks human ATG4B protease cleavage of LC3 substrate. Q9Y4P1. ATG4B cleavage of LC3-PLA2, NBD-HPC fluorescence, 1 h. inhibition, % at 8.33 µM. 340,000 compounds, 0.51% hits. AID 504462; in the data active = inhibition above about 40%
HKDC1 inh: blocks human hexokinase HKDC1 activity. Q2TB90. recombinant HKDC1, G6PDH/diaphorase resazurin coupled fluorescence. inhibition, % at 20 µM. 340,000 compounds, 0.16% hits. AID 493160;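 active = inhibition above about 35% when tested at 20 µM, limit read from the data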;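 also: plate controls were DMSO wells with enzyme for no effect and DMSO wells lacking enzyme for full effect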
Target sequence (Q2TB90 whole entry, looked up): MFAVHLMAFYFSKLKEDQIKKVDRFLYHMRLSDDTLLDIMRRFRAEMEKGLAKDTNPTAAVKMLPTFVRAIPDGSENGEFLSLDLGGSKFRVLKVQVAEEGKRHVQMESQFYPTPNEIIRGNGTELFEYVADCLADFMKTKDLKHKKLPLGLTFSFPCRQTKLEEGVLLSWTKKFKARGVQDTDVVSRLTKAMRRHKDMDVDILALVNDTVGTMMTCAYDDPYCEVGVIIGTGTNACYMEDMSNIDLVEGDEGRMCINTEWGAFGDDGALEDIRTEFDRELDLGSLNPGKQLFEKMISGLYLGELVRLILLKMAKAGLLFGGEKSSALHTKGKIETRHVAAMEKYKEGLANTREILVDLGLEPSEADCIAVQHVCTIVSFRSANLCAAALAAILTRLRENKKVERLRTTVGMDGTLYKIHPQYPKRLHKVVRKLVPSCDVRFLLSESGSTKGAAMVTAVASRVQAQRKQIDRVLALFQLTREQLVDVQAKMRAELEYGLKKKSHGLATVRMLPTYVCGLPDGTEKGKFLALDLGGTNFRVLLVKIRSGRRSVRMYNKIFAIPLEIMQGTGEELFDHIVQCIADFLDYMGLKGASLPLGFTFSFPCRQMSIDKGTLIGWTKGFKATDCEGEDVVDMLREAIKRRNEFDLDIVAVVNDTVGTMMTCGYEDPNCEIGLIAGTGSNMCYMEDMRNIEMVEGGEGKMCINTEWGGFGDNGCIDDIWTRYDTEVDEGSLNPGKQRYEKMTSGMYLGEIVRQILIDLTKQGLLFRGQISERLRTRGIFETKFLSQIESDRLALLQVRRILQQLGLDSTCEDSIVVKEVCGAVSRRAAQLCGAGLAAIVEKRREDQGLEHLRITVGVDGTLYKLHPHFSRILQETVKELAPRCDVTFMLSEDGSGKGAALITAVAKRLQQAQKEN
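Test system: recombinant HKDC1 (HK5) hexokinase enzyme, produced in-house / Doses: 20 µM test compound, 1% DMSO / Timing: 90 min, room temperature / Detection: G6PDH/diaphorase-coupled fluorescence, 1 mM NADP, 100 µM resazurin, 525/613 nm / Control set: DMSO wells with and without enzyme mix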
IMP-1 inhibitor: blocks Pseudomonas aeruginosa IMP-1 metallo-beta-lactamase; 290,000 compounds, 0.45% hits; purified IMP-1, nitrocefin hydrolysis, epi-absorbance fluorescence; inhibition, % at 5.6 µM;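 active = inhibition above the mean plus 3 SD of all compounds in the same screening run, cut at about 4.5% in these data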;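 also: 0% = IMP-1 with DMSO and 100% = DMSO wells lacking enzyme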
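System: Purified recombinant IMP-1 metallo-beta-lactamase enzyme | Measured by: Fluorescence quenching readout, ex 480/em 530 nm | Replication: Singlicate | Incubation: 15 min preincubation plus 25 min reaction at 25 °C | Evaluation: Percent inhibition from optical density relative to buffer-blank wells | Benchmarks: DMSO with and without IMP-1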
VIM-2 inhibitor: inhibitors of Pseudomonas aeruginosa VIM-2 metallo-beta-lactamase; 290,000 compounds, 0.89% hits; inhibition, % at 5.6 µM; purified VIM-2, nitrocefin hydrolysis, epi-absorbance fluorescence;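 active = inhibition above the mean of all tested compounds plus 3 SD, cutoff set per screening run, cut at about 7.5% in these data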;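 also: red hydrolysis product quenches plate fluorescence so inhibitors raise well fluorescence; 0% = enzyme with DMSO and 100% = DMSO without enzyme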
beta cell repl: MIN6 beta-cell proliferation induction | MIN6 cells proliferation, ATPlite luminescence, 48 h; cells starved in 0.2% serum; 100% = growth in 10% serum | proliferation, % at 10 µM | 330,000 compounds, 0.29% hits;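 active = compounds whose signal lies at least 3.5 SD above the mean of all wells on their plate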;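 also: 0% = DMSO-treated cells in low-serum medium and 100% = 10% serum control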
The depositor's hits bear a star; / = not tested or not shown.

SMILES	PvdQ inh	ATG4B inhibitor	HKDC1 inh	IMP-1 inhibitor	VIM-2 inhibitor	beta cell repl
CCN1CCN(S(=O)(=O)c2ccc(Cl)c(C(=O)N(C)CCOc3ccc(Cl)cc3)c2)CC1	-1	-3	-2	/	/	-2
COc1ccccc1Nc1nnc(SCc2cc(=O)n3cc(C)ccc3n2)s1	-8	-2	1	-3	7	-4
CCN1C/C(=C\c2cccc([N+](=O)[O-])c2)C(=O)/C(=C/c2cccc([N+](=O)[O-])c2)C1	-5	-7	43*	-3	-3	/
O=C(O)c1c(C(=O)O)c(-c2ccc(F)cc2)n2c1CCC2	-5	-3	-3	1	11*	0
CC(=O)c1ccc(N2CCN(c3ccc4cc(S(=O)(=O)N5CCC(C)CC5)ccc4n3)CC2)cc1	-5	11	6	12*	-2	-2
Cc1[nH]n(-c2ccccc2)c(=O)c1N=Nc1ccc(C(N)=O)cc1	-6	-6	-1	-2	12*	-2
CSc1nc(SCCN(C)C)c2c3c(sc2n1)COC(C)(C)C3	-11	-6	4	-2	8.9*	-1
O=C(O)CN1C(=O)/C(=C\c2cc(Br)ccc2OCc2ccc(F)cc2)SC1=S	4	22	23	0	-2	-6
O=C(Oc1c(-c2ccccc2)c(=O)n2c3c(cccc13)CC2)c1cccc([N+](=O)[O-])c1	-5	28	13	-2	0	-4
O=c1oc2c(CN3CCOCC3)c(O)c(Cl)cc2c2c1CCCC2	-17	-5	0	5.3*	2	-2
NC(=O)CCn1c(C(=O)c2cc(Cl)c(N)c(Cl)c2)c2ccccc2[n+]1[O-]	5	0	-1	-4	7.8*	-1
O=C(CSc1nc2ccccc2s1)NNC(=S)Nc1ccccc1	-5	3	6	-4	9.7*	4
Cc1ccc2[nH]c(=O)c3cc(C(=O)NCCC(C)C)sc3c2c1	-3	-7	2	-2	-2	2
COc1cc2c(cc1OC)C(C)N(C(=O)c1cc(Cl)nc(Cl)c1)CC2 (stereo not drawn)	24	1	-6	-3	-1	-3
COc1cc(-c2nnc(SCC(=O)N3c4ccccc4Sc4ccccc43)o2)cc(OC)c1OC	-15	-9	-4	1	-2	0
NC(=S)N/N=C1/CCSc2ccc3ccccc3c21	-10	-20	2	-6	-1	-5
COC(=O)c1ccc(NC(=O)c2ccc(C)cc2)o1	-14	5	-2	5.5*	-1	-1
Cc1ccc(-c2nnc3c4ccccc4c(C)nn23)cc1NC(=O)c1ccco1	/	/	/	-6	1	/
O=C(CCCCCNc1nc(=S)[nH]c2ccccc12)NCCC1=CCCCC1	1	4	-2	-3	-3	-2
O=C(N/N=C/c1ccncc1)c1sc2ccccc2c1Cl	-9	-5	12	-2	8.9*	2
Cn1ccc(C(=O)Oc2ccc(C(=O)Nc3ccc(F)cc3F)cc2)n1	-9	-2	-8	-2	-1	-4
C=CCOC(=O)C(=O)/C=C/c1coc2ccccc2c1=O	8	-7	-3	-1	8.3*	-3
CCOCCCNC(=O)c1ccc(/C=C2\Oc3ccccc3N(C)C2=O)cc1	-9	-1	11	0	7.7*	0
Cc1ccc(C)c(NC(=O)CN(C)C(=O)C2=NNC(=O)CC2)c1	-13	-18	-1	/	/	-2
Cn1ccnc1SCC(=O)c1cc2ccccc2o1	-4	-20	-3	4.6*	0	-4
SMILES	PvdQ inh	ATG4B inhibitor	HKDC1 inh	IMP-1 inhibitor	VIM-2 inhibitor	beta cell repl
CCCCC[n+]1cccc2c3ccccc3ccc21	-11	2	-2	2	6	-6
CC(C)Oc1ccccc1C1CC(=O)Nc2c1c(=O)n(C)c(=O)n2C (stereo not drawn)	/	/	/	-3	-4	-2
CC(C)(C)c1ccc(OCC(=O)Nc2ccncc2)cc1	-10	-4	-4	-4	-2	-5
Cc1cc2cc(CN(Cc3cccs3)C(=S)NCc3ccco3)c(=O)[nH]c2cc1C	-4	5	-3	-1	8.6*	-6
Cc1ccc(C(=O)OC(C(=O)O)C(OC(=O)c2ccc(C)cc2)C(=O)O)cc1 (stereo not drawn)	-8	-5	-7	/	/	-2
CCOC(=O)C1CC(CN2C(=O)c3ccccc3C2=O)OC1=O (stereo not drawn)	-9	0	-6	/	/	/
